# ChEMBL document CHEMBL4689842, “EUbOPEN Chemogenomics Library wave 1” (2021)
# Test system: Fibroblast
# Experiment: Multiplex assay against human fibroblast
# Assay type: toxicity, cell-based
# Summary of the method: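 With compound added, live cells were imaged on a CQ1 microscope at 37°C and 5% CO2; staining with Hoechst33342, BioTracker Green Microtubule Cytoskeleton Dye, MitoTracker Red and Annexin V Alexa Fluor 680 had been done at seeding. The CellPathfinder machine-learning gating scheme split cells into Hoechst high-intensity objects or normal cells, normal cells into healthy, pyknosed or fragmented nuclei, and pyknosed cells into mitotic or apoptotic. The tubulin, mitochondrial-mass and membrane-permeability phenotypes are per cents of healthy-nucleus cells.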
# [1] = 12 h, 1 µM, compound concentration 1 uM, replicate 1
# [2] = 12 h, 1 µM, compound concentration 1 uM, replicate 2
# [3] = 12 h, 10 µM, compound concentration 10 uM, replicate 1
# [4] = 12 h, 10 µM, compound concentration 10 uM, replicate 2
# [5] = 24 h, 1 µM, compound concentration 1 uM, replicate 1
# [6] = 24 h, 1 µM, compound concentration 1 uM, replicate 2
# [7] = 24 h, 10 µM, compound concentration 10 uM, replicate 1
# [8] = 24 h, 10 µM, compound concentration 10 uM, replicate 2
smiles,measurement,setting,value
CNC(=O)c1cc(Oc2ccc(NC(=O)Nc3cc(C(C)(C)C)nn3-c3ccc4ncccc4c3)c(F)c2)ccn1 [REBASTINIB],Population Apoptotic (%),[1],90%
same,Population Fragmented Nuclei (%),[1],24%
same,Population Healthy Nuclei (%),[1],66%
same,Population Hoechst High Intensity Objects (%),[1],10%
same,Population Membrane Permeable-Phenotype (%),[1],4%
same,Population Mitochondria Different-Phenotype (%),[1],2%
same,Population Mitotic Cells (%),[1],10%
same,Population Normal (%),[1],89%
same,Population Pyknosed Nuclei (%),[1],9%
same,Population Tubulin-Different-Phenotype (%),[1],4%
same,Total Cell Count,[1],237
same,Population Apoptotic (%),[2],40%
same,Population Fragmented Nuclei (%),[2],56%
same,Population Healthy Nuclei (%),[2],32%
same,Population Hoechst High Intensity Objects (%),[2],38%
same,Population Membrane Permeable-Phenotype (%),[2],26%
same,Population Mitochondria Different-Phenotype (%),[2],6%
same,Population Mitotic Cells (%),[2],60%
same,Population Normal (%),[2],61%
same,Population Pyknosed Nuclei (%),[2],10%
same,Population Tubulin-Different-Phenotype (%),[2],26%
same,Total Cell Count,[2],75
same,Population Apoptotic (%),[3],59%
same,Population Fragmented Nuclei (%),[3],20%
same,Population Healthy Nuclei (%),[3],59%
same,Population Hoechst High Intensity Objects (%),[3],8%
same,Population Membrane Permeable-Phenotype (%),[3],10%
same,Population Mitochondria Different-Phenotype (%),[3],16%
same,Population Mitotic Cells (%),[3],40%
same,Population Normal (%),[3],91%
same,Population Pyknosed Nuclei (%),[3],19%
same,Population Tubulin-Different-Phenotype (%),[3],44%
same,Total Cell Count,[3],238
same,Population Apoptotic (%),[4],85%
same,Population Fragmented Nuclei (%),[4],54%
same,Population Healthy Nuclei (%),[4],24%
same,Population Hoechst High Intensity Objects (%),[4],45%
same,Population Membrane Permeable-Phenotype (%),[4],0%
same,Population Mitochondria Different-Phenotype (%),[4],37%
same,Population Mitotic Cells (%),[4],14%
same,Population Normal (%),[4],55%
same,Population Pyknosed Nuclei (%),[4],21%
same,Population Tubulin-Different-Phenotype (%),[4],50%
same,Total Cell Count,[4],60
same,Population Apoptotic (%),[5],83%
same,Population Fragmented Nuclei (%),[5],24%
same,Population Healthy Nuclei (%),[5],64%
same,Population Hoechst High Intensity Objects (%),[5],12%
same,Population Membrane Permeable-Phenotype (%),[5],2%
same,Population Mitochondria Different-Phenotype (%),[5],2%
same,Population Mitotic Cells (%),[5],16%
same,Population Normal (%),[5],87%
same,Population Pyknosed Nuclei (%),[5],11%
same,Population Tubulin-Different-Phenotype (%),[5],3%
same,Total Cell Count,[5],239
same,Population Apoptotic (%),[6],33%
same,Population Fragmented Nuclei (%),[6],56%
same,Population Healthy Nuclei (%),[6],37%
same,Population Hoechst High Intensity Objects (%),[6],30%
same,Population Membrane Permeable-Phenotype (%),[6],5%
same,Population Mitochondria Different-Phenotype (%),[6],10%
same,Population Mitotic Cells (%),[6],66%
same,Population Normal (%),[6],69%
same,Population Pyknosed Nuclei (%),[6],5%
same,Population Tubulin-Different-Phenotype (%),[6],31%
same,Total Cell Count,[6],73
same,Population Apoptotic (%),[7],52%
same,Population Fragmented Nuclei (%),[7],24%
same,Population Healthy Nuclei (%),[7],57%
same,Population Hoechst High Intensity Objects (%),[7],14%
same,Population Membrane Permeable-Phenotype (%),[7],4%
same,Population Mitochondria Different-Phenotype (%),[7],28%
same,Population Mitotic Cells (%),[7],47%
same,Population Normal (%),[7],85%
same,Population Pyknosed Nuclei (%),[7],17%
same,Population Tubulin-Different-Phenotype (%),[7],54%
same,Total Cell Count,[7],229
same,Population Apoptotic (%),[8],70%
same,Population Fragmented Nuclei (%),[8],52%
same,Population Healthy Nuclei (%),[8],22%
same,Population Hoechst High Intensity Objects (%),[8],33%
same,Population Membrane Permeable-Phenotype (%),[8],33%
same,Population Mitochondria Different-Phenotype (%),[8],44%
same,Population Mitotic Cells (%),[8],30%
same,Population Normal (%),[8],66%
same,Population Pyknosed Nuclei (%),[8],25%
same,Population Tubulin-Different-Phenotype (%),[8],44%
same,Total Cell Count,[8],60
CN(C)CCOc1ccc(-c2nc(-c3ccncc3)c(-c3ccc4c(c3)CC/C4=N\O)[nH]2)cc1 [SB590885],Population Apoptotic (%),[1],86%
same,Population Fragmented Nuclei (%),[1],40%
same,Population Healthy Nuclei (%),[1],29%
same,Population Hoechst High Intensity Objects (%),[1],31%
same,Population Membrane Permeable-Phenotype (%),[1],4%
same,Population Mitochondria Different-Phenotype (%),[1],1%
same,Population Mitotic Cells (%),[1],13%
same,Population Normal (%),[1],68%
same,Population Pyknosed Nuclei (%),[1],30%
same,Population Tubulin-Different-Phenotype (%),[1],12%
same,Total Cell Count,[1],562
same,Population Apoptotic (%),[2],87%
same,Population Fragmented Nuclei (%),[2],44%
same,Population Healthy Nuclei (%),[2],3%
same,Population Hoechst High Intensity Objects (%),[2],32%
same,Population Membrane Permeable-Phenotype (%),[2],10%
same,Population Mitochondria Different-Phenotype (%),[2],5%
same,Population Mitotic Cells (%),[2],12%
same,Population Normal (%),[2],67%
same,Population Pyknosed Nuclei (%),[2],52%
same,Population Tubulin-Different-Phenotype (%),[2],42%
same,Total Cell Count,[2],833
same,Population Apoptotic (%),[3],84%
same,Population Fragmented Nuclei (%),[3],38%
same,Population Healthy Nuclei (%),[3],48%
same,Population Hoechst High Intensity Objects (%),[3],14%
same,Population Membrane Permeable-Phenotype (%),[3],4%
same,Population Mitochondria Different-Phenotype (%),[3],5%
same,Population Mitotic Cells (%),[3],15%
same,Population Normal (%),[3],85%
same,Population Pyknosed Nuclei (%),[3],12%
same,Population Tubulin-Different-Phenotype (%),[3],13%
same,Total Cell Count,[3],245
same,Population Apoptotic (%),[4],100%
same,Population Fragmented Nuclei (%),[4],69%
same,Population Healthy Nuclei (%),[4],28%
same,Population Hoechst High Intensity Objects (%),[4],50%
same,Population Membrane Permeable-Phenotype (%),[4],11%
same,Population Mitochondria Different-Phenotype (%),[4],16%
same,Population Mitotic Cells (%),[4],0%
same,Population Normal (%),[4],49%
same,Population Pyknosed Nuclei (%),[4],1%
same,Population Tubulin-Different-Phenotype (%),[4],22%
same,Total Cell Count,[4],128
same,Population Apoptotic (%),[5],88%
same,Population Fragmented Nuclei (%),[5],50%
same,Population Healthy Nuclei (%),[5],40%
same,Population Hoechst High Intensity Objects (%),[5],43%
same,Population Membrane Permeable-Phenotype (%),[5],1%
same,Population Mitochondria Different-Phenotype (%),[5],0%
same,Population Mitotic Cells (%),[5],11%
same,Population Normal (%),[5],56%
same,Population Pyknosed Nuclei (%),[5],8%
same,Population Tubulin-Different-Phenotype (%),[5],5%
same,Total Cell Count,[5],552
same,Population Apoptotic (%),[6],90%
same,Population Fragmented Nuclei (%),[6],36%
same,Population Healthy Nuclei (%),[6],3%
same,Population Hoechst High Intensity Objects (%),[6],35%
same,Population Membrane Permeable-Phenotype (%),[6],20%
same,Population Mitochondria Different-Phenotype (%),[6],5%
same,Population Mitotic Cells (%),[6],9%
same,Population Normal (%),[6],64%
same,Population Pyknosed Nuclei (%),[6],59%
same,Population Tubulin-Different-Phenotype (%),[6],25%
same,Total Cell Count,[6],821
same,Population Apoptotic (%),[7],67%
same,Population Fragmented Nuclei (%),[7],35%
same,Population Healthy Nuclei (%),[7],51%
same,Population Hoechst High Intensity Objects (%),[7],14%
same,Population Membrane Permeable-Phenotype (%),[7],6%
same,Population Mitochondria Different-Phenotype (%),[7],3%
same,Population Mitotic Cells (%),[7],32%
same,Population Normal (%),[7],85%
same,Population Pyknosed Nuclei (%),[7],13%
same,Population Tubulin-Different-Phenotype (%),[7],9%
same,Total Cell Count,[7],299
same,Population Apoptotic (%),[8],100%
same,Population Fragmented Nuclei (%),[8],70%
same,Population Healthy Nuclei (%),[8],28%
same,Population Hoechst High Intensity Objects (%),[8],53%
same,Population Membrane Permeable-Phenotype (%),[8],31%
same,Population Mitochondria Different-Phenotype (%),[8],18%
same,Population Mitotic Cells (%),[8],0%
same,Population Normal (%),[8],46%
same,Population Pyknosed Nuclei (%),[8],1%
same,Population Tubulin-Different-Phenotype (%),[8],37%
same,Total Cell Count,[8],122
